In ChEMBL document CHEMBL1137668, “Activities of several classes of acyclic nucleoside phosphonates against camelpox virus replication in different cell culture models” (Antimicrob Agents Chemother, 2007):
Calls of active or inactive are those of the source. No cut-off for these calls is given here.

Key:
Camelpox virus [1] = test: Antiviral activity against Camelpox virus CML1 infected in HEL299 cells assessed as inhibition of virus-induced cytopathic effect after 6 days by Giemsa staining; type: functional, organism-based; details: CML1, HEL 299, 144 h
Camelpox virus [2] = test: Antiviral activity against Camelpox virus CML14 infected in HEL299 cells assessed as inhibition of virus-induced cytopathic effect after 6 days by Giemsa staining; type: functional, organism-based; details: CML14, HEL 299, 144 h
[3] = Cytotoxicity against HEL299 cells after 4 days by Z1 Coulter counting analysis; type: cell-based, HEL 299; details: human; for CC50 at 96 h: HEL299 cells
How it was run: (§1)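 Cell growth inhibition: HEL cells were seeded at 3.5 × 10³ per well and PHKs at 5 × 10³ per well. Serial dilutions were added in duplicate after 1 day (HEL) or 3 days (PHK). After 4 days with compound, cells were trypsinized and counted with a Coulter counter (8 μm lower limit). CC50 is the concentration reducing growth by 50%, mean ± SD of at least two experiments.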

[4] = Selectivity index, ratio of CC50 for HEL299 cells to EC50 for Camelpox virus CML1 infected in HEL299 cells; type: toxicity, cell-based, HEL 299; details: human; for selectivity ratio: HEL299 cells, read-out: Ratio CC50/IC50
[5] = Selectivity index, ratio of CC50 for HEL299 cells to EC50 for Camelpox virus CML14 infected in HEL299 cells; type: toxicity, cell-based, HEL 299; details: human; for selectivity ratio: HEL299 cells, read-out: Ratio CC50/IC50
Camelpox virus [6] = test: Antiviral activity against Camelpox virus CML1 infected in human PHK assessed as inhibition of virus-induced cytopathic effect after 6 days by Giemsa staining; type: functional, organism-based; details: CML1, 144 h
Camelpox virus [7] = test: Antiviral activity against Camelpox virus CML14 infected in human PHK assessed as inhibition of virus-induced cytopathic effect after 6 days by Giemsa staining; type: functional, organism-based; details: CML14, 144 h
[8] = Cytotoxicity against human PHK after 4 days by Z1 Coulter counting analysis; details: for CC50 at 96 h: PHK cells; how it was run: as §1
[9] = Selectivity index, ratio of CC50 for human PHK to EC50 for Camelpox virus CML1 infected in human PHK
[10] = Selectivity index, ratio of CC50 for human PHK to EC50 for Camelpox virus CML14 infected in human PHK
Camelpox virus [11] = test: Antiviral activity against Camelpox virus CML1 infected in HEL299 cells assessed as reduction in viral titer after 6 days postinfection by virus yield reduction assay; type: functional; details: HEL 299
Camelpox virus [12] = test: Antiviral activity against Camelpox virus CML14 infected in HEL299 cells assessed as reduction in viral titer after 6 days postinfection by virus yield reduction assay; type: functional; details: HEL 299
Camelpox virus [13] = test: Antiviral activity against Camelpox virus CML1 infected in human PHK assessed as reduction in viral titer after 6 days postinfection by virus yield reduction assay; type: functional
Camelpox virus [14] = test: Antiviral activity against Camelpox virus CML14 infected in human PHK assessed as reduction in viral titer after 6 days postinfection by virus yield reduction assay; type: functional
Camelpox virus [15] = test: Antiviral activity against Camelpox virus CML1 infected in HEL299 cells assessed as inhibition of viral replication at 5 to 13 uM after 6 days postinfection by virus yield reduction assay; type: functional, HEL 299; set-up: scale not given: the % may be the effect or the level left
Camelpox virus [16] = test: Antiviral activity against Camelpox virus CML14 infected in HEL299 cells assessed as inhibition of viral replication at 5 to 13 uM after 6 days postinfection by virus yield reduction assay; type: functional, HEL 299; set-up: scale not given: the % may be the effect or the level left
Camelpox virus [17] = test: Antiviral activity against Camelpox virus CML1 infected in human PHK assessed as inhibition of viral replication at 5 to 13 uM after 6 days postinfection by virus yield reduction assay; type: functional; set-up: scale not given: the % may be the effect or the level left
Camelpox virus [18] = test: Antiviral activity against Camelpox virus CML14 infected in human PHK assessed as inhibition of viral replication at 5 to 13 uM after 6 days postinfection by virus yield reduction assay; type: functional; set-up: scale not given: the % may be the effect or the level left
Camelpox virus [19] = test: Antiviral activity against Camelpox virus CML1 infected in HEL299 cells assessed as suppression of viral replication at 73 uM after 6 days postinfection by virus yield reduction assay; type: functional, organism-based; details: HEL 299
Camelpox virus [20] = test: Antiviral activity against Camelpox virus CML14 infected in HEL299 cells assessed as suppression of viral replication at 73 uM after 6 days postinfection by virus yield reduction assay; type: functional, organism-based; details: HEL 299
Camelpox virus [21] = test: Antiviral activity against Camelpox virus CML1 infected in human PHK assessed as suppression of viral replication at 73 uM after 6 days postinfection by virus yield reduction assay; type: functional, organism-based
Camelpox virus [22] = test: Antiviral activity against Camelpox virus CML14 infected in human PHK assessed as suppression of viral replication at 73 uM after 6 days postinfection by virus yield reduction assay; type: functional, organism-based
Camelpox virus [23] = test: Antiviral activity against Camelpox virus CML1 infected in differentiated human PHK raft culture assessed as reduction in viral titer determined in HEL299 cells treated after 7 days postinfection by virus yield reduction assay; type: functional; details: CML1, HEL 299, 168 h
[24] = Cytotoxicity against differentiated epithelium of human PHK raft culture at 76 uM after 4 days by Z1 Coulter counting analysis; details: 96 h
Camelpox virus [25] = test: Antiviral activity against Camelpox virus CML1 infected in human PHK raft culture assessed as complete protection of differentiated cells against viral replication at 72 uM after 7 days postinfection; type: functional, organism-based
Camelpox virus [26] = test: Antiviral activity against Camelpox virus CML1 infected in HEL299 cells assessed as complete inhibition of viral replication at 0.4 uM after 6 days postinfection by virus yield reduction assay; type: functional, organism-based; details: HEL 299
Camelpox virus [27] = test: Antiviral activity against Camelpox virus CML14 infected in HEL299 cells assessed as complete inhibition of viral replication at 0.4 uM after 6 days postinfection by virus yield reduction assay; type: functional, organism-based; details: HEL 299
Camelpox virus [28] = test: Antiviral activity against Camelpox virus CML1 infected in human PHK assessed as complete inhibition of viral replication at 4 uM after 6 days postinfection by virus yield reduction assay; type: functional, organism-based
Camelpox virus [29] = test: Antiviral activity against Camelpox virus CML14 infected in human PHK assessed as complete inhibition of viral replication at 4 uM after 6 days postinfection by virus yield reduction assay; type: functional, organism-based
Camelpox virus [30] = test: Antiviral activity against Camelpox virus CML1 infected in human PHK raft culture assessed as inhibition of viral replication at 38 uM after 7 days postinfection by virus yield reduction assay; type: functional, organism-based
[31] = Cytotoxicity against differentiated epithelium of human PHK raft culture at 38 uM after 4 days by Z1 Coulter counting analysis; details: 96 h
Camelpox virus [32] = test: Antiviral activity against Camelpox virus CML1 infected in human PHK raft culture assessed as inhibition of virus-induced cytopathic effect at 9 uM after 7 days postinfection; type: functional, organism-based
Camelpox virus [33] = test: Antiviral activity against Camelpox virus CML1 infected in human PHK epithelial raft culture assessed as inhibition of virus-induced cytopathic effect at 1.8 uM after 7 days postinfection; type: functional, organism-based
Camelpox virus [34] = test: Antiviral activity against Camelpox virus CML1 infected in human PHK raft culture assessed as inhibition of virus-induced cytopathic effect at 7 uM treated after 7 days postinfection; type: functional, organism-based
Camelpox virus [35] = test: Antiviral activity against Camelpox virus CML1 infected in human PHK raft culture assessed as inhibition of virus-induced cytopathic effect at 18 uM treated after 7 days postinfection; type: functional, organism-based
[36] = Cytotoxicity against differentiated epithelium of human PHK raft culture at 5 ug/ml after 4 days by Z1 Coulter counting analysis; details: 96 h

Structure (SMILES) | EC50 (Camelpox virus [1]) [µM] | EC50 (Camelpox virus [2]) [µM] | CC50 at 96 h [3] [µM] | selectivity ratio [4] | selectivity ratio [5] | EC50 (Camelpox virus [6]) [µM] | EC50 (Camelpox virus [7]) [µM] | CC50 at 96 h [8] [µM] | Ratio CC50/IC50 [9] | Ratio CC50/IC50 [10] | Activity (Camelpox virus [11]) | Activity (Camelpox virus [12]) | Activity (Camelpox virus [13]) | Activity (Camelpox virus [14]) | Activity (Camelpox virus [19]) | Activity (Camelpox virus [20]) | Activity (Camelpox virus [21]) | Activity (Camelpox virus [22]) | EC99 (Camelpox virus [23]) [µM] | other results
Nc1nccc2c1ncn2C[C@@H](CO)OCP(=O)(O)O | 1.5 | 1.7 | 30 | 20 | 18 | 3.1 | 2.1 | 0.3 | 0.1 | 0.1 | Dose-dependent effect | Dose-dependent effect | Dose-dependent effect | Dose-dependent effect |  |  |  |  |  | Activity (Camelpox virus [15]): 99%; Activity (Camelpox virus [16]): 99%; Activity (Camelpox virus [17]): 99%; Activity (Camelpox virus [18]): 99%
Nc1ncnc(=O)n1C[C@H]1COP(=O)(O)CO1 | 4.3 | 3 | 143 | 33 | 48 | 18 | 14.8 | 34 | 2 | 2 | Dose-dependent effect | Dose-dependent effect | Dose-dependent effect | Dose-dependent effect | Active | Active | Active | Active | 67 | Activity [24]: Non-toxic; Activity (Camelpox virus [25]): Active
CCCCCCCCCCCCCCCCOCCO[PH]1(O)CO[C@@H](Cn2c(N)ncnc2=O)CO1 |  |  |  |  |  |  |  |  |  |  |  | Dose-dependent effect | Dose-dependent effect | Dose-dependent effect |  |  |  |  |  | CC50 ([3]; hel 299, 96 h): 79 µM; Ratio CC50/IC50 ([4]; hel 299): 10; Ratio CC50/IC50 ([5]; hel 299): 12; CC50 ([8]; 96 h): 54 µM; Activity (Camelpox virus [26]): Active; Activity (Camelpox virus [27]): Active; Activity (Camelpox virus [28]): Active; Activity (Camelpox virus [29]): Active; Activity (Camelpox virus [30]): Active; Activity [31]: Toxic; Activity (Camelpox virus [32]): inactive
Nc1ncn(C[C@@H](CO)OCP(=O)(O)O)c(=O)n1 | 12.3 | 12 | 550 | 45 | 46 | 14.8 | 9.7 | 71 | 5 | 7 | Dose-dependent effect | Dose-dependent effect | Dose-dependent effect | Dose-dependent effect | Active | Active | Active | Active | 16 | Activity (Camelpox virus [33]): inactive; Activity (Camelpox virus [34]): inactive; Activity (Camelpox virus [35]): inactive; Activity [36]: Toxic
